Results on 12 compounds are retold here after ChEMBL document CHEMBL4004869, “3-Phenylalkyl-2H-chromenes and -chromans as novel rhinovirus infection inhibitors” (Bioorg Med Chem, 2017).

Series [1] in a line: Cytotoxicity against human HeLa cells assessed as changes in morphology after 3 days by microscopic method. It counts as cell-based. To be noted: read-out: MNCC. A digest of the protocol: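 HeLa cytotoxicity by XTT colorimetric assay plus microscopy after 3 days at 37 °C. MNCC is the highest concentration leaving morphology and viability of all cells unaffected. CC50 is the dose reducing viability by 50% of untreated controls. Two independent assays in triplicate.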

A short description of series [2]: Cytotoxicity against human HeLa cells assessed as reduction in cell viability by XTT assay. It counts as cell-based. In a few lines:
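HeLa cytotoxicity by XTT colorimetric assay plus microscopy after 3 days at 37 °C. MNCC is the highest concentration leaving morphology and viability of all cells unaffected. Two independent assays in triplicate.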

The subject of series [3] is rhinovirus A1B. Nature of the series: Antiviral activity against HRV 1B infected in human HeLa cells after 72 hrs by plaque reduction assay. It counts as functional, cell-based. A digest of the protocol: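 Plaque reduction in HeLa monolayers infected with virus giving about 100 plaques per well. Compound tested dose-dependently starting from the maximum non-cytotoxic concentration, with ethanol stocks diluted in medium just before use. Where 50% is not reached, percent inhibition at MNCC is given. Two independent assays in triplicate, mean ± SD.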
On the technique in general: In a plaque reduction assay, fewer plaques than in the control indicate reduced infectivity or spread.

Series [4] in a line: Selectivity index, ratio of CC50 for human HeLa cells to IC50 for HRV 1B infected in human HeLa cells. A digest of the protocol:
(§1)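 Selectivity index is CC50 (XTT, HeLa) divided by IC50 from HeLa plaque reduction against the stated serotype.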

The subject of series [5] is rhinovirus B14. Description: Antiviral activity against HRV 14 infected in human HeLa cells after 72 hrs by plaque reduction assay. It counts as functional, cell-based. In a few lines: (§2)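 Plaque reduction in HeLa monolayers infected with virus giving about 100 plaques per well. Compound tested dose-dependently starting from the maximum non-cytotoxic concentration, with ethanol stocks diluted in medium just before use. IC50 is the dose cutting plaque number by 50%, read from log concentration versus percent plaque reduction. Where 50% is not reached, percent inhibition at MNCC is given. Two independent assays in triplicate, mean ± SD.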

Series [6] can be described thus: Selectivity index, ratio of CC50 for human HeLa cells to IC50 for HRV 14 infected in human HeLa cells. A digest of the protocol: as §1
Series [7] has as its system rhinovirus B14. Nature of the series: Antiviral activity against HRV 14 infected in human HeLa cells at MNCC after 72 hrs by plaque reduction assay relative to control. It counts as functional. On the set-up: scale not given: the % may be the effect or the level left. In a few lines: as §2
Setting [8] is: Rhinovirus A, HeLa, 72 h, read-out: IC50.
[9] abbreviates: Rhinovirus B, HeLa, 72 h, read-out: IC50.

The term CC50 denotes the concentration that lowers cell viability or growth by half. For orientation: IC50 means the concentration at which inhibition is half-maximal. For the compound `Clc1ccc(CCCC2COc3ccc(Cl)cc3C2)cc1` (configuration not stated), in series [1], the MNTC at 72 h worked out at 100 µM. Further, in series [2], the 50% cytotoxic concentration (CC50) came out at 200 µM. The Activity result in series [3] and in series [5] was “Dose-dependent effect” in each case. The half-maximal inhibitory concentration (IC50) in series [3] (setting [8]) was determined as 0.56 µM; in series [5] (setting [9]) it was 30 µM. In addition, the results for the “Ratio CC50/IC50” value in series [4] and in series [6] were 357.14 and 6.67, respectively.
As to `C1=C(CCCCCc2ccccc2)COc2ccccc21`, the MNTC at 72 h in series [1] was determined as 50 µM. Also, the cytotoxic concentration (CC50) in series [2] is 100 µM. The Activity entry was “Dose-dependent effect” in series [3], “Dose-dependent effect” in series [5] and 37% in series [7]. Besides, the IC50 was 0.56 µM in series [3] (setting [8]) and greater than 50 µM in series [5] (setting [9]). Besides, in series [4], the “Ratio CC50/IC50” value is reported as 178.57.
For the compound `C1=C(CCCCc2ccccc2)COc2ccccc21`, the MNTC at 72 h in series [1] turned out to be 50 µM. For the same compound, the half-maximal cytotoxic concentration (CC50) in series [2] was found to be 100 µM. Moreover, the Activity result in series [3] and in series [5] was “Dose-dependent effect” in each case. The IC50 came to 0.54 µM in series [3] (setting [8]) and 12.7 µM in series [5] (setting [9]). Further, the entries for the “Ratio CC50/IC50” value in series [4] and in series [6] were 185.18 and 7.87, respectively.
Regarding `c1ccc(CCCCC2COc3ccccc3C2)cc1` (configuration not stated), the MNTC at 72 h in series [1] worked out at 50 µM. Besides, the half-maximal cytotoxic concentration (CC50) in series [2] was 100 µM. In addition, the Activity entry was “Dose-dependent effect” in series [3], “Dose-dependent effect” in series [5] and 25% in series [7]. Further, the half-maximal inhibitory concentration (IC50) in series [3] (setting [8]) was 0.71 µM; in series [5] (setting [9]), greater than 50 µM. Further, the “Ratio CC50/IC50” value in series [4] worked out at 140.84.
As to `O=C(/C=C/C1=Cc2ccccc2OC1)c1ccccc1`, the MNTC at 72 h in series [1] was 25 µM. The CC50 in series [2] is 50 µM. Further, the IC50 result in series [3] (hela) was “Not Active”.
`c1ccc(CCC2COc3ccccc3C2)cc1` (configuration not stated): the MNTC at 72 h in series [1] was 3.12 µM. For the same compound, the CC50 in series [2] was 6.25 µM. Also, the Activity result is “Dose-dependent effect” in series [3], “Dose-dependent effect” in series [5] and 16% in series [7]. Further, the IC50 in series [3] (setting [8]) was 0.49 µM; in series [5] (setting [9]) it was greater than 3.12 µM. For the same compound, the “Ratio CC50/IC50” value in series [4] is reported as 12.75.
For `C/C(=C\c1ccccc1)C1=Cc2ccccc2OC1`, the MNTC at 72 h in series [1] is 12.5 µM. Besides, in series [2], the CC50 was found to be 25 µM. Further, the concentration for half-maximal inhibition (IC50) result in series [3] (hela) and in series [5] (hela) was “Not Active” throughout.
`c1ccc(CCCC2COc3ccccc3C2)cc1` (configuration not stated): the MNTC at 72 h in series [1] was 100 µM. Moreover, the CC50 in series [2] came to 200 µM. For the same compound, the figures for the Activity entry in series [3], in series [5] and in series [7] were “Dose-dependent effect”, “Dose-dependent effect” and 37%, respectively. Further, the results for the half-inhibitory concentration (IC50) in series [3] (setting [8]) and in series [5] (setting [9]) were 9.59 µM and greater than 100 µM, respectively. For the same compound, in series [4], the “Ratio CC50/IC50” value is recorded as 20.85.
As for `c1ccc(CCCCCC2COc3ccccc3C2)cc1` (configuration not stated), the MNTC at 72 h in series [1] came out at 100 µM. In addition, in series [2], the CC50 came out at 200 µM. In addition, the Activity entry in series [3] and in series [5] was “Dose-dependent effect” throughout. Also, the concentration for half-maximal inhibition (IC50) in series [3] (setting [8]) worked out at 4.74 µM; in series [5] (setting [9]), 33 µM. Further, the entries for the “Ratio CC50/IC50” value in series [4] and in series [6] were 42.19 and 6.05, respectively.
With `C1=C(CCc2ccccc2)COc2ccccc21`, the MNTC at 72 h in series [1] was 25 µM. In series [2], the CC50 was 50 µM. Also, the Activity result was “Dose-dependent effect” in series [3], “Dose-dependent effect” in series [5] and 26% in series [7]. For the same compound, the values for the half-inhibitory concentration (IC50) in series [3] (setting [8]) and in series [5] (setting [9]) were 0.48 µM and greater than 25 µM, respectively. For the same compound, the “Ratio CC50/IC50” value in series [4] was determined as 104.17.
Consider `Clc1ccc2c(c1)CC(CCCc1ccccc1)CO2` (configuration not stated), for which the MNTC at 72 h in series [1] was 100 µM. In addition, in series [2], the 50% cytotoxic concentration (CC50) worked out at 200 µM. Also, the Activity result in series [3] and in series [5] was “Dose-dependent effect” in each case. Also, the IC50 came to 1.79 µM in series [3] (setting [8]) and 25 µM in series [5] (setting [9]). The “Ratio CC50/IC50” value was 111.73 in series [4] and 8 in series [6].
Take `C1=C(CCCc2ccccc2)COc2ccccc21`: the MNTC at 72 h in series [1] came to 100 µM. For the same compound, in series [2], the CC50 came out at 200 µM. For the same compound, the Activity result in series [3] and in series [5] was “Dose-dependent effect” throughout. Also, the IC50 in series [3] (setting [8]) worked out at 2.37 µM; in series [5] (setting [9]), 40.5 µM. The “Ratio CC50/IC50” value stood at 84.39 in series [4] and 4.94 in series [6].
